Measurements reported in ChEMBL document CHEMBL3124940, “Design, synthesis and biological evaluation of D-ring opened galantamine analogs as multifunctional anti-Alzheimer agents” (Eur J Med Chem, 2014).

What was measured:
Cholinesterase = Cholinesterase (Equus caballus, UniProt P81908); test: Inhibition of equine serum BChE using butyrylthiocholine iodide as substrate preincubated for 5 mins followed by substrate addition measured after 5 mins by Ellman's method
Summary of the method: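 Ellman's method with equine serum BChE and butyrylthiocholine iodide; DTNB read-out at 412 nm, 25 °C. Phosphate buffer pH 8.0. At least five concentrations (normally 10^-4 to 10^-9 M), each in triplicate, to build the inhibition curve. Data are means of at least three determinations.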

[1] = Selectivity ratio of IC50 for electric eel AChE to IC50 for equine serum BChE
Summary of the method: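 AChE is electric eel Type VI-S with acetylthiocholine; BChE is equine serum with butyrylthiocholine. At least five concentrations, each in triplicate. Ratio = IC50(AChE)/IC50(BChE).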

Acetylcholinesterase = Acetylcholinesterase (Electrophorus electricus, UniProt O42275); test: Inhibition of electric eel AChE using acetylthiocholine iodide as substrate preincubated for 5 mins followed by substrate addition measured after 5 mins by Ellman's method
Rattus norvegicus [2] = test: Toxicity in Wistar rat assessed as brain weight at 1 umol/100 g body weight, ip relative to control; type: organism-based; details: in vivo
Rattus norvegicus [3] = test: Toxicity in Wistar rat assessed as ethoxyresorufin-O-deethylation activity in liver measured as resorufin level at 1 umol/100 g body weight, ip by fluorometric analysis relative to control; type: organism-based; details: in vivo
Summary of the method: (§1)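 Rats dosed i.p.; after 24 h, liver homogenized 1:3 w/v in 0.1 M sodium phosphate pH 7.4 and centrifuged at 9000 × g, 4 °C, 20 min. Supernatant protein determined by the Biuret method. Ethoxyresorufin-O-deethylation measured fluorometrically as resorufin formed.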

Rattus norvegicus [4] = test: Toxicity in Wistar rat assessed as lipidperoxidation product level in kidney at 6 umol/100 g body weight, ip by fluorometric analysis relative to control; type: organism-based; details: in vivo
Summary of the method: (§2)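 Rats dosed i.p.; tissues taken after 24 h. For GSH/GSSG, tissue homogenized in 11 volumes of 0.2 M sodium phosphate (5 mM EDTA, pH 8.0) plus 4 volumes of 25% metaphosphoric acid and centrifuged 12 000 × g, 4 °C, 30 min; supernatant read photometrically (GSH) or fluorometrically (GSSG). Lipid peroxidation products measured as TBARS in 19-volume ice-cold saline homogenates, fluorometrically.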

Rattus norvegicus [5] = test: Toxicity in Wistar rat assessed as lipidperoxidation product level in kidney at 1 umol/100 g body weight, ip by fluorometric analysis relative to control; type: organism-based; details: in vivo; summary of the method: as §2
Rattus norvegicus [6] = test: Toxicity in Wistar rat assessed as brain weight at 6 umol/100 g body weight, ip relative to control; type: organism-based; details: in vivo
Rattus norvegicus [7] = test: Toxicity in Wistar rat assessed as GSH level in kidney at 1 umol/100 g body weight, ip by fluorometric analysis relative to control; type: organism-based; details: in vivo
Rattus norvegicus [8] = test: Toxicity in Wistar rat assessed as total glutathione level in brain at 1 umol/100 g body weight, ip by fluorometric analysis relative to control; type: organism-based; details: in vivo; summary of the method: as §2
Rattus norvegicus [9] = test: Toxicity in Wistar rat assessed as GSH level in brain at 6 umol/100 g body weight, ip by fluorometric analysis relative to control; type: organism-based; details: in vivo
Rattus norvegicus [10] = test: Toxicity in Wistar rat assessed as GSH level in liver at 6 umol/100 g body weight, ip by fluorometric analysis relative to control; type: organism-based; details: in vivo
Rattus norvegicus [11] = test: Toxicity in Wistar rat assessed as GSSG level in brain at 1 umol/100 g body weight, ip by fluorometric analysis relative to control; type: organism-based; details: in vivo; summary of the method: as §2
Rattus norvegicus [12] = test: Antialzheimer activity in Wistar rat scopolamine-induced cognition impairment model assessed as total exploration time at 1 umol/100 g body weight, ip treated for 5 mins prior to scopolamine-challenge by eight-arm radial maze test relative to control; type: functional
Summary of the method: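 Female 60-day-old Wistar rats (Han:Wist) trained in an eight-arm radial maze to error-free trials under 60 s on three consecutive days; each animal served as its own control. Test agent given i.p. in saline 5 min before scopolamine (0.05 mg/100 g b. wt., i.p. in saline). Errors plus baits not found after 10 min, and total searching time, recorded before and 20, 60, 120 min after scopolamine; n = 14, mean ± SEM.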

Rattus norvegicus [13] = test: Toxicity in Wistar rat assessed as kidney weight at 6 umol/100 g body weight, ip relative to control; type: organism-based; details: in vivo
Rattus norvegicus [14] = test: Toxicity in Wistar rat assessed as GSH level in kidney at 6 umol/100 g body weight, ip by fluorometric analysis relative to control; type: organism-based; details: in vivo
Rattus norvegicus [15] = test: Toxicity in Wistar rat assessed as GSSG level in liver at 1 umol/100 g body weight, ip by fluorometric analysis relative to control; type: organism-based; details: in vivo; summary of the method: as §2
Rattus norvegicus [16] = test: Toxicity in Wistar rat assessed as ethoxyresorufin-O-deethylation activity in liver measured as resorufin level at 6 umol/100 g body weight, ip by fluorometric analysis relative to control; type: organism-based; details: in vivo; summary of the method: as §1
Rattus norvegicus [17] = test: Toxicity in Wistar rat assessed as protein content in liver at 6 umol/100 g body weight, ip by Biuret method relative to control; type: organism-based; details: in vivo; summary of the method: as §1
Rattus norvegicus [18] = test: Toxicity in Wistar rat assessed as liver weight at 1 umol/100 g body weight, ip relative to control; type: organism-based; details: in vivo
Rattus norvegicus [19] = test: Toxicity in Wistar rat assessed as total glutathione level in kidney at 6 umol/100 g body weight, ip by fluorometric analysis relative to control; type: organism-based; details: in vivo; summary of the method: as §2
Rattus norvegicus [20] = test: Toxicity in Wistar rat assessed as protein content in liver at 1 umol/100 g body weight, ip by Biuret method relative to control; type: organism-based; details: in vivo; summary of the method: as §1
Rattus norvegicus [21] = test: Toxicity in Wistar rat assessed as total glutathione level in liver at 6 umol/100 g body weight, ip by fluorometric analysis relative to control; type: organism-based; details: in vivo
Summary of the method: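 Rats were dosed, killed 24 h later, and liver and other tissues were taken. Samples were homogenized in 11 vol 0.2 M sodium phosphate (5 mM EDTA, pH 8.0) plus 4 vol 25% metaphosphoric acid, then spun at 12 000 × g, 4 °C, 30 min. GSH was read photometrically and GSSG fluorometrically in the supernatant, alongside total glutathione.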

Rattus norvegicus [22] = test: Toxicity in Wistar rat assessed as GSH level in liver at 1 umol/100 g body weight, ip by fluorometric analysis relative to control; type: organism-based; details: in vivo
Rattus norvegicus [23] = test: Toxicity in Wistar rat scopolamine-induced cognition impairment model assessed as change in movement at 1 umol/100 g body weight, ip; type: organism-based; details: in vivo
Summary of the method: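 60-day-old female Wistar rats were trained in an eight-arm radial maze to no errors in under 60 s on 3 consecutive days; each rat served as its own control. Compound in saline was given i.p., then scopolamine (0.05 mg/100 g, saline, i.p.) 5 min later. Errors plus baits not found after 10 min and total searching time were recorded before and 20, 60 and 120 min after scopolamine; n = 14, mean ± SEM.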

Rattus norvegicus [24] = test: Toxicity in Wistar rat assessed as lipidperoxidation product level in brain at 6 umol/100 g body weight, ip by fluorometric analysis relative to control; type: organism-based; details: in vivo; summary of the method: as §2
Rattus norvegicus [25] = test: Toxicity in Wistar rat assessed as GSSG level in kidney at 6 umol/100 g body weight, ip by fluorometric analysis relative to control; type: organism-based; details: in vivo; summary of the method: as §2
Rattus norvegicus [26] = test: Toxicity in Wistar rat assessed as GSH level in brain at 1 umol/100 g body weight, ip by fluorometric analysis relative to control; type: organism-based; details: in vivo
Rattus norvegicus [27] = test: Toxicity in Wistar rat assessed as GSSG level in kidney at 1 umol/100 g body weight, ip by fluorometric analysis relative to control; type: organism-based; details: in vivo; summary of the method: as §2
Rattus norvegicus [28] = test: Toxicity in Wistar rat assessed as ethylmorphine-N-demethylation activity in liver measured as formaldehyde level at 1 umol/100 g body weight, ip by photometric analysis relative to control; type: organism-based; details: in vivo
Rattus norvegicus [29] = test: Toxicity in Wistar rat assessed as lipidperoxidation product level in brain at 1 umol/100 g body weight, ip by fluorometric analysis relative to control; type: organism-based; details: in vivo; summary of the method: as §2
Rattus norvegicus [30] = test: Toxicity in Wistar rat assessed as total glutathione level in liver at 1 umol/100 g body weight, ip by fluorometric analysis relative to control; type: organism-based; details: in vivo; summary of the method: as §2
Rattus norvegicus [31] = test: Toxicity in Wistar rat assessed as total glutathione level in brain at 6 umol/100 g body weight, ip by fluorometric analysis relative to control; type: organism-based; details: in vivo; summary of the method: as §2
Rattus norvegicus [32] = test: Toxicity in Wistar rat assessed as body weight at 1 umol/100 g body weight, ip relative to control; type: organism-based; details: in vivo
Rattus norvegicus [33] = test: Toxicity in Wistar rat assessed as change in movement at 1 umol/100 g body weight, ip; type: organism-based; details: in vivo
Rattus norvegicus [34] = test: Toxicity in Wistar rat assessed as total glutathione level in kidney at 1 umol/100 g body weight, ip by fluorometric analysis relative to control; type: organism-based; details: in vivo; summary of the method: as §2
Rattus norvegicus [35] = test: Toxicity in Wistar rat assessed as ethoxycoumarin-O-deethylation activity in liver measured as 7-hydroxycoumarin level at 6 umol/100 g body weight, ip by fluorometric analysis relative to control; type: organism-based; details: in vivo
Rattus norvegicus [36] = test: Toxicity in Wistar rat assessed as body weight at 6 umol/100 g body weight, ip relative to control; type: organism-based; details: in vivo
Rattus norvegicus [37] = test: Toxicity in Wistar rat assessed as ethoxycoumarin-O-deethylation activity in liver measured as 7-hydroxycoumarin level at 1 umol/100 g body weight, ip by fluorometric analysis relative to control; type: organism-based; details: in vivo
Rattus norvegicus [38] = test: Toxicity in Wistar rat assessed as GSSG level in brain at 6 umol/100 g body weight, ip by fluorometric analysis relative to control; type: organism-based; details: in vivo; summary of the method: as §2
Rattus norvegicus [39] = test: Toxicity in Wistar rat assessed as kidney weight at 1 umol/100 g body weight, ip relative to control; type: organism-based; details: in vivo
Rattus norvegicus [40] = test: Toxicity in Wistar rat assessed as liver weight at 6 umol/100 g body weight, ip relative to control; type: organism-based; details: in vivo
Rattus norvegicus [41] = test: Toxicity in Wistar rat assessed as lipidperoxidation product level in liver at 6 umol/100 g body weight, ip relative to control; type: organism-based; details: in vivo
Rattus norvegicus [42] = test: Toxicity in Wistar rat assessed as ethylmorphine-N-demethylation activity in liver measured as formaldehyde level at 6 umol/100 g body weight, ip by photometric analysis relative to control; type: organism-based; details: in vivo
Rattus norvegicus [43] = test: Toxicity in Wistar rat assessed as GSSG level in liver at 6 umol/100 g body weight, ip by fluorometric analysis relative to control; type: organism-based; details: in vivo; summary of the method: as §2
Rattus norvegicus [44] = test: Toxicity in Wistar rat assessed as lipidperoxidation product level in liver at 1 umol/100 g body weight, ip relative to control; type: organism-based; details: in vivo

Sequence of Cholinesterase (P81908 whole entry): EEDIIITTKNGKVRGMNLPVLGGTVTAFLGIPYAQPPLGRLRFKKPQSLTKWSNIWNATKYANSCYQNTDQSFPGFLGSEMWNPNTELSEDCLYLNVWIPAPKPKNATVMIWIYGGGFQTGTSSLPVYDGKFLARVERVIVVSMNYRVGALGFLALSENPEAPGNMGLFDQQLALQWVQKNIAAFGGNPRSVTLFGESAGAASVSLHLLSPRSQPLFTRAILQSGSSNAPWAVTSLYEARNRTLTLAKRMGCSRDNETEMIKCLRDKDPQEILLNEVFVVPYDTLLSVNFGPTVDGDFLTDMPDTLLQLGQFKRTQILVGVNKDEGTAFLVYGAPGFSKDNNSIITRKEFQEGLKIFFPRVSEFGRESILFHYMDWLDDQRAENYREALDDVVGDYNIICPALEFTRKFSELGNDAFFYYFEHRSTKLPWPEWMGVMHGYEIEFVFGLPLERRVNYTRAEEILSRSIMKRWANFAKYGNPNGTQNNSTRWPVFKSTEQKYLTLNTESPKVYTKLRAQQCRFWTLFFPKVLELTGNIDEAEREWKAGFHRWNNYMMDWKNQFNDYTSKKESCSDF
Sequence of Acetylcholinesterase (O42275 whole entry): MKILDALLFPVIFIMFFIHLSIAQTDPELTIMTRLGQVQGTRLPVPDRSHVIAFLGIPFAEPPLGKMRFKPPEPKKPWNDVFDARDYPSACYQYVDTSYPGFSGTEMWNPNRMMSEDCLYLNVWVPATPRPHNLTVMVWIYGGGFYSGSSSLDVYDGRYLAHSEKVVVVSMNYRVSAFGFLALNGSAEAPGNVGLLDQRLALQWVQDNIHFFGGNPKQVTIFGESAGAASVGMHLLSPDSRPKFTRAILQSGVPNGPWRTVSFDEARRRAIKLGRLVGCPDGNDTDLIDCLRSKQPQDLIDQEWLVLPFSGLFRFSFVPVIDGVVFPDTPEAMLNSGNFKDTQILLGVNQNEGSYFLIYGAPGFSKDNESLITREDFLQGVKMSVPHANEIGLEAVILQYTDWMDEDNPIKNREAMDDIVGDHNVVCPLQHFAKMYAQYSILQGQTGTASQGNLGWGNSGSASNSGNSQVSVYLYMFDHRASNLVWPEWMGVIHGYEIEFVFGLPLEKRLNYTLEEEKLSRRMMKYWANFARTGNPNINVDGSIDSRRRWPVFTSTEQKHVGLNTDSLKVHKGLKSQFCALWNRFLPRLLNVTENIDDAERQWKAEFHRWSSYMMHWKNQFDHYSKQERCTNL

CC(C)NCc1cccc2[nH]c3cc(O)ccc3c12
IC50 (Cholinesterase): 17.3 µM
Ratio IC50 [1]: 3.54
IC50 (Acetylcholinesterase): 43.5 µM

Nc1c2c(nc3ccccc13)CCCC2 [TACRINE]
Activity (Rattus norvegicus [2]): 1.77 g
Activity (Rattus norvegicus [3]): 134 pmol/mg/min
Activity (Rattus norvegicus [4]): 89.2 nmol/g
Activity (Rattus norvegicus [5]): 87.4 nmol/g
Activity (Rattus norvegicus [6]): 1.82 g
Activity (Rattus norvegicus [7]): 1480 µg/g
Activity (Rattus norvegicus [8]): 824 µg/g
Activity (Rattus norvegicus [9]): 671 µg/g
Activity (Rattus norvegicus [10]): 2310 µg/g
Activity (Rattus norvegicus [11]): 79.9 µg/g
Time (Rattus norvegicus [12]): 237 s
Activity (Rattus norvegicus [13]): 0.61 g
Activity (Rattus norvegicus [14]): 1457 µg/g
Activity (Rattus norvegicus [15]): 418 µg/g
Activity (Rattus norvegicus [16]): 100 pmol/mg/min
Activity (Rattus norvegicus [17]): 65.5 mg/mL
Activity (Rattus norvegicus [18]): 6.8 g
Activity (Rattus norvegicus [19]): 1800 µg/g
Activity (Rattus norvegicus [20]): 61.8 mg/mL
Activity (Rattus norvegicus [21]): 3173 µg/g
Activity (Rattus norvegicus [22]): 2542 µg/g
Activity (Rattus norvegicus [23]): Toxic
Activity (Rattus norvegicus [24]): 154 nmol/g
Activity (Rattus norvegicus [25]): 171 µg/g
Activity (Rattus norvegicus [26]): 665 µg/g
Activity (Rattus norvegicus [27]): 170 µg/g
Activity (Rattus norvegicus [28]): 0.6 nmol/mg/min
Activity (Rattus norvegicus [29]): 123 nmol/g
Activity (Rattus norvegicus [30]): 3378 µg/g
Activity (Rattus norvegicus [31]): 822 µg/g
Activity (Rattus norvegicus [32]): 228 g
Activity (Rattus norvegicus [33]): Toxic
Activity (Rattus norvegicus [34]): 1821 µg/g
Activity (Rattus norvegicus [35]): 197 pmol/mg/min
Activity (Rattus norvegicus [36]): 219 g
Activity (Rattus norvegicus [37]): 207 pmol/mg/min
Activity (Rattus norvegicus [38]): 75.6 µg/g
Activity (Rattus norvegicus [39]): 0.65 g
Activity (Rattus norvegicus [40]): 6.2 g
Activity (Rattus norvegicus [41]): 62 nmol/g
Activity (Rattus norvegicus [42]): 0.44 nmol/mg/min
Activity (Rattus norvegicus [43]): 431 µg/g
Activity (Rattus norvegicus [44]): 63.8 nmol/g

CCNCc1cccc2oc3cc(OC)ccc3c12
IC50 (Cholinesterase): 22.2 µM
Ratio IC50 [1]: 0.85
IC50 (Acetylcholinesterase): 18.9 µM
